Laboratory results taken from publication PMC6718200 (Bioorganic & medicinal chemistry, 2018).

Key:
HT29 [1] = test: Colony formation assay; assay type: cell-based, human; conditions: HT29, exposure for two weeks
SW620 [2] = test: Apoptosis assessment, PI/annexin V-FITC flow cytometry; assay type: cell-based, human; conditions: SW620, 0, 25, 50, 75 μM, 48 h
How it was run: (§1)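 Cells were grown in 10% FBS medium at 37 °C and 5% CO2: HT29 in McCoy's 5a, SW620 in high-glucose DMEM. They were treated with the test compound at 0, 25, 50 or 75 μM for 48 h. Attached and floating cells were pooled, washed twice in cold PBS and stained with annexin V-FITC/PI for 15 min at room temperature. The apoptotic fraction was read by flow cytometry. Three independent experiments, mean ± SD, two-tailed t-test.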

HT29 [3] = test: Cell cycle analysis by flow cytometry; assay type: cell-based, human; conditions: HT29, 0, 25, 50, 75 μM, 48 h
How it was run: (§2)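 Cells were cultured in 10% FBS at 37 °C and 5% CO2 (HT29 in McCoy's 5a, SW620 in high-glucose DMEM). At 80% confluence they were seeded into 6-well plates and exposed to the test compound at 0, 25, 50 or 75 μM for 48 h. Cells were washed in cold PBS and fixed in 70% ethanol at 4 °C for 24 h. They were stained with PI plus RNase A for 30 min at 37 °C in the dark, then analysed by flow cytometry. Three independent experiments.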

SW620 [4] = test: Cell cycle analysis by flow cytometry; assay type: cell-based, human; conditions: SW620, 0, 25, 50, 75 μM, 48 h
How it was run: as §2

HT29 [5] = test: Western blotting analysis; assay type: cell-based, human; conditions: HT29, 0, 25, 50, 75 μM, 48 h
How it was run: (§3)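 Cells were treated with test compound at 0, 25, 50 and 75 μM for 48 h and lysed in RIPA with protease and phosphatase inhibitors; protein was quantified by BCA. 50 µg lysate was run on 8–15% SDS-PAGE and transferred to PVDF. Blocking was 5% BSA/TBST for 2 h at RT; primary antibodies overnight at 4 °C; HRP secondary 1:10000 for 1 h. Detection by ECL, with tubulin as loading control and densitometry. Three independent experiments; mean ± SD.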

97-kinase panel = 97-kinase panel screen; assay type: binding; conditions: read-out: Kd, all tested kinases
SW620 [6] = test: Western blotting analysis; assay type: cell-based, human; conditions: SW620, 0, 25, 50, 75 μM, 48 h
How it was run: as §3

SW620 [7] = test: BrdU assay; assay type: cell-based, human; conditions: SW620, 0, 25, 50, 75 μM, 48 h
How it was run: (§4)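 Cells at 80% confluence were seeded at 20,000 per well and exposed to test compound at 0, 25, 50 and 75 μM for 48 h. They were pulsed with 10 μM BrdU for 2 h, fixed in paraformaldehyde, treated with 2 M HCl for 30 min, and blocked with 10% goat serum for 30 min at 37 °C. Staining used rat anti-BrdU (1:2000, overnight, 4 °C), then […] (1:2000, 120 min, RT), then DAPI at 300 nM. The % BrdU-positive cells was scored by fluorescence microscopy. Three independent experiments; mean ± SD.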

HT29 [8] = test: BrdU assay; assay type: cell-based, human; conditions: HT29, 0, 25, 50, 75 μM, 48 h
How it was run: as §4

HT29 [9] = test: Hoechst 33342 staining; assay type: cell-based, human; conditions: HT29, 0, 25, 50, 75 μM, 48 h
How it was run: (§5)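 Chromatin-condensation assay. HT29 (McCoy's 5a) and SW620 (high-glucose DMEM), each with 10% FBS, were seeded into 24-well plates. They were treated with the test compound at 0, 25, 50 or 75 μM for 48 h, then fixed in 4% paraformaldehyde for 20 min and washed with PBS. Cells were stained with Hoechst 33342 for 15 min at 37 °C. Condensed-chromatin apoptotic cells were scored by fluorescence microscopy.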

HT29 [10] = test: Apoptosis assessment, PI/annexin V-FITC flow cytometry; assay type: cell-based, human; conditions: HT29, 0, 25, 50, 75 μM, 48 h
How it was run: as §1

SW620 [11] = test: Colony formation assay; assay type: cell-based, human; conditions: SW620, exposure for two weeks
FHC cell lines = test: MTT assay, growth inhibition in immortalized colorectal cells; assay type: cell-based; conditions: Homo sapiens, read-out: GI50 FHC
How it was run: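 MTT format: 3 × 10³ cells per well, 24 h pre-incubation, then test compound at 0–200 μM (final, from DMSO stocks) for 12, 24, 48 or 72 h. MTT at 0.5 mg/mL final for 4 h; formazan dissolved in DMSO; A570. GI50 was fitted from growth-inhibition curves, three independent experiments in sextuplicate.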

SW620 [12] = test: Hoechst 33342 staining; assay type: cell-based, human; conditions: SW620, 0, 25, 50, 75 μM, 48 h
How it was run: as §5

With `CC(C)CN(C(=O)c1cccnc1)c1c2ccccc2c(=O)n2c1[nH]c1ccccc12` [Compound 7g] the “colony size and numbers” value (HT29 [1]) was “dramatically reduced”, the “percentage of cells undergoing apoptosis” value (SW620 [2]) was “increased in a concentration-dependent manner” and the “average G2/M proportion” value (HT29 [3]) was “increased in a concentration-dependent manner”. The “average G2/M proportion” value (SW620 [4]) was “increased in a concentration-dependent manner”, the BCL-2 protein level (HT29 [5]) was “decreased” and the CDK1 level (HT29 [5]) was “decreased”. For the same compound, the MCL-1 protein level (HT29 [5]) was “decreased”, the PARP activation (HT29 [5]) was “significantly increased” and the PTEN level (HT29 [5]) was “increase in a concentration-dependent manner”. For the same compound, the “cyclin B1 level” value (HT29 [5]) was “decreased”, the p21 level (HT29 [5]) was “increased” and the p53 level (HT29 [5]) was “increased”. The p-4E-BP1 level (HT29 [5]) was “decreased”, the p-AKT level (HT29 [5]) was “decreased” and the p-mTOR level (HT29 [5]) was “decreased”. The “total expression levels of AKT, mTOR and 4E-BP1” value (HT29 [5]) was “hadn’t effect”, the Kd (97-kinase panel) was > 5 µM and the BCL-2 protein level (SW620 [6]) was “decreased”. The CDK1 level (SW620 [6]) was “decreased”, the MCL-1 protein level (SW620 [6]) was “decreased” and the PARP activation (SW620 [6]) was “significantly increased”. The PTEN level (SW620 [6]) was “increase in a concentration-dependent manner”, the “cyclin B1 level” value (SW620 [6]) was “decreased” and the p21 level (SW620 [6]) was “increased”. The p53 level (SW620 [6]) was “increased”, the p-4E-BP1 level (SW620 [6]) was “decreased” and the p-AKT level (SW620 [6]) was “decreased”. The p-mTOR level (SW620 [6]) was “decreased”, the “total expression levels of AKT, mTOR and 4E-BP1” value (SW620 [6]) was “hadn’t effect” and the “proliferation (BrdU immunofluorescence)” value (SW620 [7]) was “inhibited the proliferation”. The “proliferation (BrdU immunofluorescence)” value (HT29 [8]) was “inhibited the proliferation”, the “number of apoptosis bodies” value (HT29 [9]) was “increased in a concentration-dependent manner” and the “percentage of cells undergoing apoptosis” value (HT29 [10]) was “increased in a concentration-dependent manner”. The “colony size and numbers” value (SW620 [11]) was “dramatically reduced”, the GI50 (FHC cell lines) was > 200 µM and the “number of apoptosis bodies” value (SW620 [12]) was “increased in a concentration-dependent manner”.
